A short description of this data set: Toxicity liver stage against HepG2, at 10uM. The note with it: human, HepG2-A16-CD81EGFP cells; read-out: INHIBITION
In kind it is cell-based. Also on record: test concentration 10 uM, cell line HepG2-A16-CD81EGFP. Summed up: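 Uninfected HepG2-A16-CD81EGFP cells, 3 × 10^3 per well, 1536-well, plated on prespotted compound at 10 μM final, parasite-free screening media added to match infected plates; puromycin 10 μM positive, DMSO 0.5% negative; run in parallel with 48 h PbLuc assay at 37 °C, 5% CO2; viability by CellTiter-Glo luminescence, normalized to controls.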

As to `CNC(=O)Cc1ccccc1NC(=O)C1CCN(C2CCCCC2)C1` (stereo unspecified), the cytotoxicity at 10 µM is -0.355%.
In the case of `COc1ccc(C(CO)NC(=O)Nc2cccc(C(C)=O)c2)cc1` (stereo unspecified), the cytotoxicity at 10 µM stood at 3.43%.
The value for `CC(C)(C)n1cc(C(=O)N2CCN(Cc3ccsc3)CC2)cn1` was -5.79%; that for `CCOCc1nn(CC2CC2)c2c1CN(Cc1cccs1)CC2` was -108%; that for `O=C(NCCn1ccnc1)c1cc(F)cc(Br)c1` was -1.62%.
The value for `CCOCC(O)CN1CCN(C(=O)Cc2ccccc2C)CC1` (stereo unspecified) was -3.43%.
The value for `CCN1C(=O)C(c2ccccc2)CC12CCN(CCO)CC2` (stereo unspecified) was 1.26%; that for `Cc1ccc(CNCCS(=O)(=O)N2CCOCC2)cc1C` was 1.41%; that for `COCCNC(=O)[C@@H]1CCO[C@@H]2CCN(c3ccc(C)nn3)C[C@@H]21` was -73.2%.
On to `CC(=O)N1CCS(=O)(=O)[C@@H]2CCN(S(=O)(=O)CC(C)C)CC[C@@H]21`, for which the cytotoxicity at 10 µM was 6.1%.
The value for `Cc1nccc(-c2cccc(NCC(=O)NCC(=O)N3CCCC3)c2)n1` was -9.18%; that for `COC[C@@]12CCO[C@@H]1CCN(C(=O)Cc1cccc(F)c1)C2` was -8.95%.
Then `Cc1nnc([C@@H]2CC[C@@H]3[C@@H](CCN3S(=O)(=O)c3cccnc3)O2)o1`, with 0.462%; and `Cn1ccc(CN2CCC(Cc3ccccc3)CC2)cc1=O`, with 1.78%.
The value for `O=C(CC1=CSC2=NCCN12)N1CCCC(CCc2cccc(F)c2)C1` (stereo unspecified) was 5.21%.
`Cc1cc(C)n(CCNCc2cc(-c3ccc(F)cc3)c[nH]c2=O)n1`: the cytotoxicity at 10 µM is -5.24%.
The value for `CC1(C)CN(C(CNS(N)(=O)=O)c2ccc(Cl)cc2)CCO1` (stereo unspecified) was 6.88%; that for `COc1cccc(N2CC3(CCN(c4ccc(C)nn4)C3)CC2=O)c1` (stereo unspecified) was 6.62%.
The value for `Cn1cnc2cc(CCC(=O)Nc3n[nH]c(C4CCCO4)n3)ccc21` (stereo unspecified) was -0.863%; that for `CN(C)CC(=O)N1Cc2nc(C(=O)NCc3ccncc3)oc2C1` was -8.58%; that for `CN(Cc1ccccc1)C1(C(=O)NCC(N)=O)Cc2ccccc2C1` was 2.45%.
For the molecule `Cc1c(C2CCCN(C(=O)C3CC3)C2)n2c(nc1=O)CCC2` (stereo unspecified), the cytotoxicity at 10 µM was -1.85%.
Then `CCN(CC)C(CNCc1ccc(C)o1)c1ccco1` (stereo unspecified), with 3.23%; and `COc1ccc(CNCC2CCN(CCO)CC2)cc1F`, with -3.71%.
Then `CNC(=O)[C@@]12CCCN(c3ncccn3)[C@@H]1CN(c1ncc(F)cn1)C2`, with -1.43%; and `Cc1cc(CN(C)C(=O)c2cccc(N3CCCS3(=O)=O)c2)no1`, with -10.2%.
With `CN(CCOc1ccccc1F)S(=O)(=O)CC1CCOCC1`, the cytotoxicity at 10 µM amounted to 6.47%.
Then `Cc1nnc(C(C)N2CCCN(Cc3ccc(C#N)cc3)CC2)o1` (stereo unspecified), with -11.1%; and `Cc1ccc(C(=O)Nc2ccc(N(C)C)nc2)n1C`, with -9.38%.
Then `CC(C)OCCC(=O)NCC(O)c1c(Cl)cccc1Cl` (stereo unspecified), with -6.93%; and `CC(=O)Nc1cc(C2CC2)nn1-c1nc(C)c(C)c(=O)[nH]1`, with -1.39%; and `CCn1ncnc1C(C)NC(=O)C1CCN(C2CCCCC2)CC1` (stereo unspecified), with -149%.
`CC(=O)N1CCCC1C(=O)NCCOc1cc(C)cc(C)c1` (stereo unspecified): the cytotoxicity at 10 µM is -10.5%.
With `COCCc1noc(CN2CC(C)(c3ccccc3)CCC2=O)n1` (stereo unspecified), the cytotoxicity at 10 µM came to 3.1%.
Then `Cc1nn(C)c(C)c1C1CCCN1C(=O)CCCNc1ncccn1` (stereo unspecified), with -3.43%; and `Cc1noc(C)c1CN1CCO[C@H]2CN(Cc3cccnc3)C[C@H]21`, with -2.61%; and `CCn1cnnc1CN(C)C(=O)c1cc(COc2cccc(F)c2)[nH]n1`, with 12.3%.
The value for `COc1cccc(CN2CCCC2c2cccc(F)c2)c1OC` (stereo unspecified) was 6.01%; that for `CC(Oc1ccccc1C(F)(F)F)C(=O)NS(=O)(=O)C(C)C` (stereo unspecified) was -7.19%.
The value for `Cc1c(C)n(Cc2ccccn2)c2nc3c(c(N)c12)CCCC3` was 8.37%; that for `O=C(NCc1n[nH]c2c1CCCCC2)c1cnn2c1CCCC2` was 13.6%.
Turning to `O=C(c1ccnnc1)N1C[C@@H](OCC2CCCC2)[C@H]2OCCC[C@H]21`, the cytotoxicity at 10 µM was -11.8%.
The value for `Cc1ccc([C@@H]2CN(C(=O)c3ccoc3C)C[C@H]2NC(=O)C2CC2)cc1` was 4.22%.
The value for `CN(C)S(=O)(=O)NCc1cccnc1Oc1ccccc1` was 1.6%; that for `O=C1CC(NCc2cnc(C3CCCCC3)nc2)CN1c1ccccc1` (stereo unspecified) was -6.8%; that for `CNc1ncc(CN(C)C(=O)c2cccc(-n3cccn3)c2)cn1` was -2.38%.
The value for `CCc1ccc(O)c(C(=O)N2CCCN(CC(=O)N(CC)CC)CC2)c1` was 6.62%.
`CC(C)N1CCC2(CC1)C(=O)N(c1cccnc1)c1c(F)cccc12`: the cytotoxicity at 10 µM worked out at 7.13%.
For the molecule `CCc1ccc(CN2CCN(Cc3ncc[nH]3)[C@H]3CS(=O)(=O)C[C@H]32)nc1`, the cytotoxicity at 10 µM is -0.235%.
As to `COCCO[C@H]1CCN(Cc2ccoc2)[C@H]1Cc1cccnc1`, the cytotoxicity at 10 µM was -3.85%.
The value for `CC(C)N1CCOC[C@H]1c1nc(C(C)(C)C)c[nH]1` was -1.99%; that for `CC(C)n1ccnc1C1CCCN(c2ccccn2)C1` (stereo unspecified) was 1.28%.
Then `COc1cccc(-c2n[nH]cc2C(=O)NC(C)CC(=O)O)c1` (stereo unspecified), with -8.91%; and `COCC(=O)N1CCC2(CC1)CN(c1cncnc1)C(=O)CO2`, with -78.6%.
The value for `Cc1cc(C)cc(CN2CCC3(CC2)CC(Nc2ncccn2)CO3)c1` (stereo unspecified) was 5.39%.
Consider `COc1cnc(N2CCCC(c3ncc[nH]3)C2)nc1` (stereo unspecified), for which the cytotoxicity at 10 µM is -0.268%.
Then `FC(F)(F)CN1CCC(CNc2nc3ccccc3o2)C1` (stereo unspecified), with 2.7%; and `CC(NC(=O)N1CCCN(Cc2cccs2)CC1)c1cccnc1` (stereo unspecified), with -8.83%; and `Cc1cccc(OCCC(=O)N(C)CCC#N)c1C`, with 0.666%.
Then `CCCn1nc2c(cc1=O)CN(Cc1nnc(C3CC3)o1)CC2`, with 2.11%.
Then `Cc1cc(N(Cc2ccccc2F)C2CC2)n2nc(C(F)(F)F)nc2n1`, with 0.43%; and `CCCn1cc(NC(=O)c2ccc(N(C)CC)cc2)ccc1=O`, with -0.704%.
For the molecule `O=C(Nc1nccs1)NC1CCN(CC2CCCC2)CC1`, the cytotoxicity at 10 µM was -8.07%.
With `CC(C)c1nc(S(=O)(=O)Nc2ccnn2C2CCCC2)c[nH]1`, the cytotoxicity at 10 µM was -3.36%.
As for `CCC(=O)N1CCC2(CC1)CN(CCO)Cc1ccccc12`, the cytotoxicity at 10 µM came to 5.23%.
Then `O=C(C1CCOc2ccccc21)N1CCOc2cccc(F)c21` (stereo unspecified), with 4.52%; and `Cc1nnc2n1CCN(Cc1csc(-c3ccsc3)n1)C2`, with -12.4%.
The value for `c1cc(CCN2CCN(c3ccc4nncn4n3)CC2)ccn1` was 4.76%.
The value for `O=C(c1cc2ccccc2[nH]1)N1CCC(Nc2cccnn2)CC1` was -16.9%.
As to `Cc1nn(COc2cccc(F)c2)c(C)c1NC(=O)C1CC1`, the cytotoxicity at 10 µM turned out to be 5.62%.
Then `Cc1cc(C(=O)NCc2ccc(N3CCCC(C(N)=O)C3)cc2)[nH]n1` (stereo unspecified), with 4.23%; and `CCCC(C#N)NC(=O)COC1CCCCC1` (stereo unspecified), with 8.71%; and `COc1ccc2c(c1)C(C(=O)N(C)CCc1cnn(C)c1)CC(=O)N2` (stereo unspecified), with -57.2%.
As to `Cc1cc(CN2CCN(C(=O)NC(C)c3ccncc3)CC2)on1` (stereo unspecified), the cytotoxicity at 10 µM is -5.66%.
Then `CN1CCOC(C(=O)N2CCOC3(CCCC3)C2)C1` (stereo unspecified), with 7.28%; and `CN1CC(c2ccccc2)CC12CCN(C(=O)c1c(Cl)cnn1C)CC2` (stereo unspecified), with -17%; and `NS(=O)(=O)c1cccnc1Nc1cccc(Cl)c1Cl`, with -2.19%.
As to `CC(C)C1CN(C(=O)c2ccc3nccnc3c2)CCS1` (stereo unspecified), the cytotoxicity at 10 µM was found to be 5.02%.
The value for `CC(=O)NCCNC(=O)CN1CCN(Cc2nccn2C)C(C)C1` (stereo unspecified) was -6.73%.
Turning to `CCN(Cc1cccc2c1OCO2)C(=O)Nc1cn[nH]c1`, the cytotoxicity at 10 µM is -17.2%.
The value for `CC(=O)C1(c2ccccc2)CCN(C(=O)CC2CNCCO2)CC1` (stereo unspecified) was -4.46%; that for `COCCN1C(=O)CC[C@@H]2[C@H]1CCN2C(=O)N(C)C` was 10.7%.
The value for `CC(=O)NCC[C@H]1CC(C)(C)Oc2ccccc21` was -0.363%; that for `CC(C)c1csc(C2CCCN(C(=O)c3ncccn3)C2)n1` (stereo unspecified) was 6.3%.
Then `CNC(=O)C1CCCCN1C(=O)c1sc(-c2ccc(C)o2)nc1C` (stereo unspecified), with 4.45%.
Take `CSc1ncc(C(=O)N2CCC(O)(CN3CCOCC3)C(C)(C)C2)cn1` (stereo unspecified): the cytotoxicity at 10 µM was -2.16%.
Then `COc1cccc(CN(C)C(=O)CCC(=O)c2ccccc2)c1OC`, with -3.62%; and `COc1ccc(Cl)cc1-c1nc(N)nc(N)n1`, with 1.57%; and `CC(=O)N1CCO[C@@H]2CN(C(=O)c3ccccc3)CC[C@@H]2C1`, with 5.29%.
In the case of `CNC(=O)c1cc2ccccc2n1C`, the cytotoxicity at 10 µM was 6.84%.
On to `CCOCC(O)CN1CCN(C(=O)c2ccc3c(c2)COC3)CC1` (stereo unspecified), for which the cytotoxicity at 10 µM is -0.0716%.
Then `Cc1ccc(C(=O)NCCNC(=O)N(C)C(C)c2ccccn2)cc1` (stereo unspecified), with 7.97%.
Then `CCN1CCN(Cc2nc(CC(C)C)no2)CC1`, with -23%; and `O=C(CCc1nccs1)N1CCC(N2CCNC2=O)CC1`, with -9.86%.
Then `CS(=O)(=O)CCN1CCC(=Cc2ccccc2)CC1`, with -2.99%; and `CN1CCN(C[C@@H]2CN(Cc3c(Cl)cncc3Cl)C[C@@H]2CO)CC1`, with -124%.

The values are drawn from ChEMBL document CHEMBL4513216, “Probing the Open Global Health Chemical Diversity Library for Multistage-Active Starting Points for Next-Generation Antimalarials” (ACS Infect Dis, 2020).
